Bioassay records from PubChem.
CendR NRP1 mod: NRP-1/CendR interaction modulation; O14786; FAM-RPARPAR peptide binding to NRP-1, fluorescence polarization; inhibition, % at 25 µM; 360,000 compounds, 0.85% hits; AID 602438;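 active = inhibition or corrected inhibition above about 18%, plus a signal ratio from 0.5 to 1.5, limit read from the data, passing the limit was not always enough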
Target sequence (O14786 whole entry, looked up): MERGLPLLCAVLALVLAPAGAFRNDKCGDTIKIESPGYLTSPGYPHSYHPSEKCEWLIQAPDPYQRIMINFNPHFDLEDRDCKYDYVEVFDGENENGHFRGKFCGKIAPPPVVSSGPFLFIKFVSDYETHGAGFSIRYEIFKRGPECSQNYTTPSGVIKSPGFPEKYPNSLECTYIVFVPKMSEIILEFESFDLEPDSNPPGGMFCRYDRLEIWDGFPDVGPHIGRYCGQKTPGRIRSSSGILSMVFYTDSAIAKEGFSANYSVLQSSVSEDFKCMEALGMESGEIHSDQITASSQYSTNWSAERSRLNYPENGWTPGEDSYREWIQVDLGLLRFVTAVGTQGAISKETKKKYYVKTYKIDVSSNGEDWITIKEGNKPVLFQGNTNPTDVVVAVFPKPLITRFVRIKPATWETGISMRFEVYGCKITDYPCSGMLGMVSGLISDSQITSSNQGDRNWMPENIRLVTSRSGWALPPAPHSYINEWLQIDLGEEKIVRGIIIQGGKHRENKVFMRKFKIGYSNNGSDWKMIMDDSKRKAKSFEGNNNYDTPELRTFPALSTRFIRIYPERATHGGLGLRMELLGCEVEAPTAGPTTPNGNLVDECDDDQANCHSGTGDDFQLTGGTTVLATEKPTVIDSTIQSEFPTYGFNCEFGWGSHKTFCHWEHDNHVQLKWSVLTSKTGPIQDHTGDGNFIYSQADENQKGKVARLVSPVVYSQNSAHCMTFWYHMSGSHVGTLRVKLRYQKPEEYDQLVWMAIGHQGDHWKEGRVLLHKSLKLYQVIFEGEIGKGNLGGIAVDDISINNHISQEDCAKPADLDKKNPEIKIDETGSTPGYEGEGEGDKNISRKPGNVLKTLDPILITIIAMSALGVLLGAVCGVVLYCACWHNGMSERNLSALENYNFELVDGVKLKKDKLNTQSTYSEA
MT1-MMP act inh: blocks activation of human MT1-MMP; HT1080 RFP-PRO-GFP cells, GFP/RFP ratio fluorescence, overnight; percent of plate control window, DMSO zero; GFP/RFP ratio change, % at 20 µM; 360,000 compounds, 0.061% hits;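 active = GFP/RFP ratio change of at least 30% with cell ATP level not reduced by more than half and red fluorescence within 50% of control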
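Test system: HT1080 cells expressing an RFP-PRO-GFP fluorescent reporter construct / Compound dosing: single-point 20 µM compound, 1% DMSO / Schedule: cells overnight before dosing, compound overnight, 37 °C, 5% CO2 / Evaluation: GFP/RFP fluorescence ratio / Control set: DMSO and RFP-L50D-GFP cell wells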
iPSC survival up: increases survival of single human iPS cells; hiPSC single-cell survival, ATPlite luminescence; 100% = ROCK inhibitor wells, 0% = DMSO; survival enhancement, % at 20 µM; 360,000 compounds, 0.044% hits; AID 602274; in the data active = survival enhancement above about 18%;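 note: cells exposed to compounds for 16 hours before the ATP read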
SKN-1 inh: blocks SKN-1 activity in C. elegans | C. elegans VP596 Pgst-4::GFP/RFP ratio, acrylamide-induced, 24 h | inhibition, % at 21.8 µM | 360,000 compounds, 0.49% hits;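 active = interference check ratio from 0.5 to 1.5 plus GFP to RFP signal ratio inhibition reaching or exceeding a fixed threshold, cut at about 30% in these data, passing the limit was not always enough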
Numbers stand for hits; 0 = inactive. Sampled rows, rich in hits. Any-hit rate of the full collection: about 1.4%.

SMILES	CendR NRP1 mod	MT1-MMP act inh	iPSC survival up	SKN-1 inh
C=CC[C@@H](CC(=O)N[C@H](CO)Cc1ccccc1)C(=O)N[C@H](COC(=O)[C@@H](CC=C)CC(=O)OC(C)(C)C)Cc1c[nH]c2ccccc12	27	0	0	0
O=C1N(c2ccc3c(c2)OCCO3)C(c2ccccc2)C1(F)F (stereo not drawn)	0	0	0	0
Cc1ccc(-c2noc(-c3cccs3)n2)cc1	0	0	0	67.5
CN(C)CCCN1CC(=O)N2[C@@H](Cc3c([nH]c4ccccc34)C2(C)C)C1=O	0	0	0	0
O=S(=O)(Nc1nc2c(s1)CCCC2)c1ccc2ccccc2c1	0	0	0	0
CN1CCCC(OC(=O)c2cc(Cl)cc(Cl)c2)C1 (stereo not drawn)	0	0	0	0
COc1cccc(Nc2nc(NCC3CCCO3)c3ccccc3n2)c1 (stereo not drawn)	0	0	0	37
C/C(=N/N=C/c1ccccc1O)c1ccccc1O	0	0	0	0
C=CCN1C(=O)/C(=C2/Sc3ccccc3N2CC)SC1=S	77	0	0	0
N/C(=N\OC(=O)c1ccc(Cl)cc1Cl)c1cccnc1	0	0	0	54
O=c1c2ccccc2ccc2ccccc12	0	0	0	35
COC(=O)[C@@]12CCCCN1[C@H](c1ccc(-c3ccc(OC)cc3)cc1)[C@@H]1C(=O)N(C)C(=O)[C@@H]12	0	0	0	0
O=C(Cn1ccc(NC(=O)OCc2ccccc2)nc1=O)NCCCc1ccccc1	0	0	0	0
CCCCN(CCCC)c1ncnc2nc[nH]c12	22	0	0	0
N#C/C(=C\c1ccco1)Sc1nc2ccccc2s1	0	0	0	44.5
COC(=O)[C@@]12CCCCN1[C@H](c1ccc(-c3ccc4c(c3)OCO4)cc1)[C@H]1C(=O)N(C)C(=O)[C@H]12	30	0	0	0
Cc1ccc(-n2c(O)c(/C=N/Nc3ccc(S(=O)(=O)N4CCOCC4)cc3[N+](=O)[O-])c3ccccc3c2=O)c(C)c1	46.2	0	0	0
CCCCN(Cc1ccccc1)c1ncnc2nc[nH]c12	0	0	0	0
COc1ccc(-n2nc(C(=O)NCC(=O)NC3CCCCCC3)c3ccccc3c2=O)c(OC)c1	19.3	0	0	0
COc1ccccc1-c1noc(Cn2cc(S(=O)(=O)N3CCCC3)ccc2=O)n1	18.5	0	0	0
CC1CCN(C(=O)c2[nH]cnc2C(=O)N[C@H](C)c2ccccc2)CC1	0	0	0	0
Cc1ccc2nc(-c3ccc(NC(=S)NC4CC(C)(C)NC(C)(C)C4)cc3)sc2c1	0	0	0	84
Cc1cc(O)c(C(C)C)cc1NC(=O)Nc1ccc([N+](=O)[O-])cc1	0	0	0	43.8
Cc1ccc(S(=O)(=O)c2cc3ccccc3oc2=Nc2ccc3c(c2)OCCO3)cc1	0	0	0	0
O=C(CSc1nc(O)c(C2CCCCC2)c(=O)[nH]1)NCC1CCCO1 (stereo not drawn)	0	0	0	31.2
SMILES	CendR NRP1 mod	MT1-MMP act inh	iPSC survival up	SKN-1 inh
Cc1c(NC(=O)CSc2ccc3ccccc3n2)c(=O)n(-c2ccccc2)n1C	0	0	0	0
O=C1NC2NC(=O)N(C(Cc3ccccc3)C(=O)O)C2N1 (stereo not drawn)	0	0	0	0
COc1ccccc1C(=O)NCCC(=O)NNC(=O)c1ccccc1O	0	0	0	0
CCOc1ccccc1C(=O)Nc1ccc(S(=O)(=O)N2CCN(C)CC2)cc1	0	0	0	0
CCOc1ccccc1C(=O)Nc1ccc(-n2nncc2C(C)(C)C)cc1	0	0	0	35
Cc1cccc(/C(N)=N/OC(=O)c2ccc(Cl)cc2Cl)c1	0	0	0	0
CCCN(CCC)CCN1C(=O)C2C(C(=O)Nc3ccc(C)cc3)C3C=CC2(O3)C1C(=O)NC1CCCCC1 (stereo not drawn)	0	0	0	0
Fc1ccc(Cn2nnc(-c3ccc(CN4CCOCC4)cc3)n2)cc1	0	0	0	36.4
CCN(CCn1cccn1)C(=O)CCc1nnc(-c2ccccc2)o1	0	0	0	0
Nc1nnc(-c2ccccc2[N+](=O)[O-])o1	0	0	0	0
COc1ccc(Cl)cc1CC1(C)C(=O)Nc2c(Cl)cccc21 (stereo not drawn)	0	0	0	0
O=C(CSc1nccn1Cc1ccc(F)cc1)NC1CCCC1	0	0	0	0
